From ChEMBL document CHEMBL1124328, “Hypoxia-selective antitumor agents. 1. Relationships between structure, redox properties and hypoxia-selective cytotoxicity for 4-substituted derivatives of nitracrine” (J Med Chem, 1989) come the findings set out here.

One data set has as its system Nucleic Acid. As to the kind of experiment: Logarithm of association constant for binding to poly[d(A-T)], determined by ethidium displacement. In kind it is nucleic-acid assay. The method in brief: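 Ethidium displacement assay with poly[d(A-T)], giving log association constant. No quenching corrections were applied.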
The nature of data set [1]: Ratio of cytotoxicity determined in air to that of cytotoxicity determined in N2 was measured under aerobic conditions to hypoxic conditions by the clonogenic assay against Chinese hamster ovary (subline AA8) cells. In kind it is cell-based, Cricetulus griseus. The conditions noted are these: subline AA8 (CHO-AA8). The method in brief: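 Clonogenic survival of plateau-phase AA8 cells in stirred suspension at 37 °C. Cells and drug were pre-gassed separately for 45 min with 5% CO₂ in air or in N₂, then mixed using a gas-purged syringe. Plating efficiency was sampled over up to 3 h. Drug levels were chosen to give similar killing rates under both gases. Ratio = CT₁₀(air)/CT₁₀(N₂), where CT₁₀ is concentration × time for 10% survival.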

Data set [2] is described as follows: Equilibrium constant measured by the pulse radiolysis at pH 7. In kind it is ADME. In outline:
(§1)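 Pulse radiolysis on a 1.8 MV linac (ca. 3 Gy in 0.2 μs) of solutions at 21 °C in a 2-cm pathlength cell, buffered at pH 7 with 2 mM sodium phosphate. Dose was set by aerated 10 mM KSCN absorbance at 472 nm. The equilibrium constant K for ArNO₂/ArNO₂•⁻ versus benzylviologen came from radical ratios over various substrate concentrations. E(1) was derived from K relative to E(BV²⁺/BV•⁺).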

Data set [3] is described as follows: Compound''s one-electron reduction potential (E(1)) has been measured by radiolysis at pH 7. The method in brief:
as §1

Data set [4] can be described thus: Relative lipophilicity of the compound. The conditions noted are these: octanol/water. In kind it is physicochemical.
Data set [5] in a line: Compound's one-electron reduction potential (E(1)) has been measured by radiolysis at pK1. The method in brief: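 Calculated from E(1) measured at pH 7 using the paper's pH-dependence expression. Side-chain pKa values (pK2, pKr2) were assumed equal for all derivatives, and the acridine radical pKa was assumed 4.3 pH units above pK1.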
Data set [6] can be described thus: Dissociation constant of the compound. In kind it is physicochemical.
The nature of data set [7]: Cytotoxicity was measured under aerobic conditions by the clonogenic assay against Chinese hamster ovary (subline AA8) cells. The data set is classed as cell-based, Cricetulus griseus. On the set-up: unit not given here. The method in brief:
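CHO AA8 cells were grown in alpha MEM with 10% FCS, then taken to unfed plateau phase in spinner flasks (1.0–1.3 × 10⁶ cells/mL). Cells were resuspended in 5% FCS medium, and cells and drug were pre-equilibrated separately for 45 min at 37 °C under flowing 5% CO₂ in air. Exposure was as stirred suspension for up to 3 h, with plating efficiency sampled over time. CT₁₀ is the concentration × time giving 10% survival.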

Data set [8] is described as follows: Dissociation constant was determined. The data set is classed as physicochemical.

Broadly, the pKa is the negative logarithm of the acid dissociation constant. Turning to `CN(C)CCCNc1c2ccccc2nc2c(F)ccc([N+](=O)[O-])c12`, the Log K in the data set on Nucleic Acid was 6.15 M-1. Besides, in data set [1], the selectivity ratio turned out to be 5.3. The K in data set [2] was 2.4 M⁻¹. The values for the E in data set [3] and in [5] were -354 mV and -277 mV, respectively. In data set [4], the Rm is given as -0.46. Further, the pKa in [6] is 5.41. Further, the CT10 in data set [7] was found to be 2.
Turning to `COC(=O)c1ccc([N+](=O)[O-])c2c(NCCCN(C)C)c3ccccc3nc12`, in the data set with Nucleic Acid, the Log K is 6.06 M-1. The pKa in data set [8] was found to be 5.35. The selectivity ratio in [1] is 0.32. The same compound came in with a K in data set [2] of 175 M⁻¹. For the same compound, the E is -244 mV in [3] and -164 mV in data set [5]. In data set [7], this compound displayed a CT10 of 8.
As to `COc1ccc([N+](=O)[O-])c2c(NCCCN(C)C)c3ccccc3nc12`, the Log K in the data set on Nucleic Acid is 6.76 M-1. The selectivity ratio in data set [1] was determined as 16. The compound further returned a K in data set [2] of 1.9 M⁻¹. In addition, the E in data set [3] was -361 mV; in data set [5] it was -346 mV. This compound also returned a Rm in data set [4] of -0.88. The compound further had a pKa in data set [6] of 6.61. In addition, in [7], the CT10 amounted to 22.
For `CN(C)CCCNc1c2ccccc2nc2cccc([N+](=O)[O-])c12` [NITRACRINE], the Log K in the data set on Nucleic Acid was 6.92 M-1. The selectivity ratio in data set [1] is 9.9. Besides, in data set [2], the K was 18 M⁻¹. In addition, the E was -303 mV in [3] and -270 mV in data set [5]. In [4], this compound came in with a Rm of -0.85. The compound also returned a pKa in data set [6] of 6.21. The compound also returned a CT10 in data set [7] of 0.47.
With `Cc1ccc([N+](=O)[O-])c2c(NCCCN(C)C)c3ccccc3nc12`, the Log K in the data set on Nucleic Acid was 7.23 M-1. In data set [1], the selectivity ratio was 10. In addition, the K in [2] was determined as 8.8 M⁻¹. The E in [3] is -321 mV; in data set [5] it was -292 mV. The compound also displayed a Rm in [4] of -0.76. Further, the pKa in data set [6] worked out at 6.29. For the same compound, the CT10 in data set [7] is listed as 2.
On to `CC(=O)OCCN(CCOC(C)=O)c1ccc([N+](=O)[O-])c2c(NCCCN(C)C)c3ccccc3nc12`, for which, in the data set with Nucleic Acid, the Log K was 6.5 M-1. In data set [1], the selectivity ratio amounted to 11.5. Besides, in data set [2], the K was found to be 11.7 M⁻¹. Moreover, the E is -314 mV in data set [3] and -280 mV in data set [5]. This compound displayed a Rm in data set [4] of -0.29. This compound yielded a pKa in data set [6] of 6.2. In data set [7], this compound came in with a CT10 of 575.
`CN(C)CCCNc1c2ccccc2nc2c(N(CCO)CCO)ccc([N+](=O)[O-])c12`: the Log Ke in the data set on Nucleic Acid was 6.73 M-1. For the same compound, in data set [1], the selectivity ratio is 6. In data set [4], this compound displayed a Rm of -0.74. This compound also had a pKa in data set [6] of 6.53. In [7], this compound registered a CT10 of 540.
Consider `CN(C)CCCNc1c2ccccc2nc2c(N(C)C)ccc([N+](=O)[O-])c12`, for which the Log K in the data set with Nucleic Acid was 7.11 M-1. The selectivity ratio in data set [1] was 16. This compound also displayed a K in data set [2] of 5.3 M⁻¹. Also, the E was -334 mV in data set [3] and -314 mV in [5]. In addition, the Rm in data set [4] was -0.63. This compound also gave a pKa in data set [6] of 6.47. In addition, in data set [7], the CT10 is 720.
In the case of `CN(C)CCCNc1c2ccccc2nc2c(Cl)ccc([N+](=O)[O-])c12`, the Log K with Nucleic Acid was 5.95 M-1. Further, the selectivity ratio in [1] was 13.6. The K in data set [2] was 7 M⁻¹. Further, the E in [3] was -325 mV; in data set [5], -225 mV. In data set [4], this compound yielded a Rm of -0.25. This compound also yielded a pKa in data set [6] of 5. The CT10 in [7] was 0.68.
